The values below come from ChEMBL document CHEMBL1781911, “Verrucamides A-D, antibacterial cyclopeptides from Myrothecium verrucaria” (J Nat Prod, 2011).

Values after ≈ are worked out from the molar mass of the structure shown. Square brackets hold non-standard residues; d marks the D form. Peptide text beside a SMILES is read from it. NMeT = CN[C@H](C(=O)O)[C@@H](C)O; aIle = CC[C@@H](C)[C@H](N)C(=O)O; dNMeF = CN[C@H](Cc1ccccc1)C(=O)O; NMeV = CN[C@H](C(=O)O)C(C)C; NMeS = CN[C@@H](CO)C(=O)O; dNMeA = CN[C@H](C)C(=O)O

For this experiment, the system named is Staphylococcus aureus. The experiment in a line: Antibacterial activity against Staphylococcus aureus Col CGMCC 1.2465 after 24 hrs by NCCLS […] method. The experiment is classed as functional, organism-based. The conditions noted are these: COL CGMCC 1.2465, 24 h. In a few lines:
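Broth microdilution in triplicate per NCCLS guidance; strain grown in Mueller-Hinton broth, 3-4 colonies cultured at 37 °C for 24 h, final inoculum 10^6 cells/mL in MHB. Samples from 10 mg/mL DMSO stocks, serially diluted; ampicillin positive control. Incubated 37 °C for 24 h, growth read as absorbance at 595 nm.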
`CC1(C)S[C@@H]2[C@H](NC(=O)[C@H](N)c3ccccc3)C(=O)N2[C@H]1C(=O)O` [AMPICILLIN] yielded an IC50 of 0.09 µg/mL (≈ 0.258 µM) and an MIC of 0.625 µg/mL (≈ 1.79 µM).

For `CC[C@@H](C)[C@@H]1NC(=O)CNC(=O)[C@@H](C)N(C)C(=O)[C@H](C(C)C)NC(=O)[C@H]([C@@H](C)O)N(C)C(=O)[C@H](C(C)C)NC(=O)[C@H]([C@@H](C)O)N(C)C(=O)[C@H](C(C)C)NC(=O)CNC(=O)[C@@H](Cc2ccccc2)N(C)C(=O)[C@H](C(C)C)NC(=O)[C@H](CO)NC(=O)[C@H]([C@H](C)CC)N(C)C(=O)[C@H](CO)N(C)C1=O` [VERRUCAMIDE A], the half-inhibitory concentration (IC50) came to 3.59 µg/mL (≈ 2.54 µM) and the minimum inhibitory concentration (MIC) was determined as 10 µg/mL (≈ 7.06 µM).

Consider `CC[C@@H](C)[C@@H]1NC(=O)CNC(=O)[C@@H](C)N(C)C(=O)[C@H](C(C)C)NC(=O)[C@H]([C@@H](C)O)N(C)C(=O)[C@H](C(C)C)NC(=O)[C@H]([C@@H](C)O)N(C)C(=O)[C@H](C(C)C)NC(=O)CNC(=O)[C@@H](Cc2ccccc2)N(C)C(=O)[C@H](C(C)C)NC(=O)[C@H](CO)NC(=O)[C@H](C(C)C)N(C)C(=O)[C@H](CO)N(C)C1=O` [VERRUCAMIDE B] (cyclo(GV[NMeT]V[NMeT]V[dNMeA]G[aIle][NMeS][NMeV]SV[dNMeF])), for which 5.31 µg/mL (≈ 3.79 µM) corresponded to half-maximal inhibition (IC50) and the minimal inhibitory concentration (MIC) was 20 µg/mL (≈ 14.3 µM).

Take `CC[C@@H](C)[C@H]1C(=O)N[C@@H](CO)C(=O)N[C@@H](C(C)C)C(=O)N(C)[C@H](Cc2ccccc2)C(=O)NCC(=O)N[C@@H](C(C)C)C(=O)N(C)[C@@H]([C@@H](C)O)C(=O)N[C@@H](C(C)C)C(=O)N(C)[C@@H]([C@@H](C)O)C(=O)N[C@@H](C(C)C)C(=O)N(C)[C@H](C)C(=O)NCC(=O)N[C@@H](C(C)C)C(=O)N(C)[C@@H](CO)C(=O)N1C` [VERRUCAMIDE C]: the IC50 was determined as 4.45 µg/mL (≈ 3.17 µM) and the minimum inhibitory concentration (MIC) came to 10 µg/mL (≈ 7.13 µM).

Molecule `CC(C)[C@@H]1NC(=O)[C@H]([C@@H](C)O)N(C)C(=O)[C@H](C(C)C)NC(=O)[C@H]([C@@H](C)O)N(C)C(=O)[C@H](C(C)C)NC(=O)CNC(=O)[C@@H](Cc2ccccc2)N(C)C(=O)[C@H](C(C)C)NC(=O)[C@H](CO)NC(=O)[C@H](C(C)C)N(C)C(=O)[C@H](CO)N(C)C(=O)[C@H](C(C)C)NC(=O)CNC(=O)[C@@H](C)N(C)C1=O` [VERRUCAMIDE D] yielded a half-maximal inhibitory concentration (IC50) of 9.09 µg/mL (≈ 6.55 µM) and a minimal inhibitory concentration (MIC) of 40 µg/mL (≈ 28.8 µM).

In general, IC50 refers to the concentration at which inhibition is half-maximal. Low readings indicate greater potency in that assay, high ones weaker potency in that assay. For orientation: MIC means the lowest concentration found to suppress growth. A lower MIC goes with inhibition by little substance.
